Source: PubChem (several laboratories)
Compounds with a hit are over-represented: about 0.9% of the library has one in this group of screens.
S1P3 antag = antagonists of human S1P3 receptor; inhibition, % at 4.98 µM; AID 485; CHO S1P3 NFAT-BLA reporter, FRET fluorescence, antagonist mode; 0.27% of 170,000 active; Q99500;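 active means inhibition above the plate cutoff, the mean inhibition of test wells on that plate plus 3 SD, cut at about 28% in these data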;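 further: cells challenged with S1P at its EC80 of 0.8 µM; blue over green emission ratio from cleaved BLA substrate after 4 h stimulation; 0% = S1P-stimulated wells and 100% = unstimulated DMSO-only wells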
Target sequence (Q99500 whole entry, looked up): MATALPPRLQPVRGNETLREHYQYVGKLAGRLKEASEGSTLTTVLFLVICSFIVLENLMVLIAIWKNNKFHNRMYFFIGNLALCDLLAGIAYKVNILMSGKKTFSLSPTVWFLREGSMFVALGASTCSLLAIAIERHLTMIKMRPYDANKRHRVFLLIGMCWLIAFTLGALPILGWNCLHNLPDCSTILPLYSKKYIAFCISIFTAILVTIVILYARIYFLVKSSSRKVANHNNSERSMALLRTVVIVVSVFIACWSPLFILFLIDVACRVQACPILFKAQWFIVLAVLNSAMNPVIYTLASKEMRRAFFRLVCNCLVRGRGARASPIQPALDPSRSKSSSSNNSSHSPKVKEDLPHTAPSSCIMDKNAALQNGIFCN
MDM2 E3 inh = blocks human Mdm2 ubiquitin ligase activity | cell-based MDM2 ubiquitination luciferase reporter, 2 h; 0 = plate control, 100 = twice control, blank-subtracted | signal enhancement, % at 5 µM | 0.11% of 210,000 active | AID 1230 | Q00987;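 active means signal enhancement of 30% or more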;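 further: luminescence tracks abundance of the self-degrading MDM2-luciferase fusion protein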
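Material: Stable MDM2–luciferase fusion reporter cells | Amount: 2000 cells seeded into each well | Dosing: One concentration, 5 µM, with 0.2% DMSO | Incubation: 4 h cell settling then 2 h compound exposure, 37 °C | Measured by: Luciferase luminescence | Read-out basis: % enhancement relative to plate controls after blank subtraction | Benchmarks: Control and blank well means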
Calb biofilm kill = mixtures killing C. albicans biofilm. 0.02% of 120,000 active. inhibition, % at 7.6 µM. AID 1242. C. albicans biofilm persisters + clotrimazole, fluorescence viability; primary screen in compound mixtures of four per well;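 further: compounds exposed to preformed 24 h biofilms for 48 h; 0% = untreated biofilm control and 100% = clotrimazole plus chlorhexidine kill blank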
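System: C. albicans CAF4-2 wild-type biofilms; Medium: RPMI/MOPS medium, pH 7.0; Reagent: Clotrimazole, 50 µg/mL; Times: biofilm formation 24 h, compound exposure 48 h, 37 °C; Detection: 2-h Alamar Blue fluorescence, 535/590 nm excitation/emission; Evaluation: percent inhibition of biofilm viability.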
S1P4 ag = activates the human S1P4 receptor; S1P4-expressing cell line, agonist reporter assay; activation, % at 4.98 µM; 0.35% of 220,000 active; in the data active means activation above about 11%;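 further: 0% = DMSO vehicle and 100% = reference agonist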
S1P4 antag = human S1P4 receptor antagonism; S1P4-expressing cells, antagonist mode, reporter read-out; inhibition, % at 4.98 µM; 0.26% of 220,000 active; AID 1510; in the data active means inhibition above about 29%;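 further: 0% = wells stimulated with agonist and 100% = vehicle wells without agonist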
S1P4 antag cf = confirmation of human S1P4 receptor antagonists; shares compounds with S1P4 antag; S1P4-expressing cell line, antagonist mode, reporter read-out; inhibition, % at 4.98 µM; 71% of 520 active; in the data active means inhibition above about 30%
S1P1 antag = human S1P1 antagonism as S1P4 antagonist counter-screen; inhibition, % at 4.98 µM; cell-based S1P1 antagonist counterscreen, inhibition; shares compounds with S1P4 antag; 37% of 520 active; in the data active means inhibition above about 40%;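 further: receptor stimulated with S1P near its EC80; 0% = agonist stimulated wells and 100% = vehicle only wells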
Starred values were filed as active, the others as inactive; . = no result given.

SMILES	S1P3 antag	MDM2 E3 inh	Calb biofilm kill	S1P4 ag	S1P4 antag	S1P4 antag cf	S1P1 antag
COc1ccc(C(=S)Nc2ccc(C)cc2)cc1	.	-1	.	1	5	.	.
COc1ccc(C2CC(c3ccc4ccccc4c3)=NN2C(=O)CNC2CCCCC2)cc1 (centres undefined)	-11	-17	5	-1	5	.	.
CCOC(=O)N1CCN(C(=O)c2cc(-c3ccc(OCC)cc3)nc3ccccc23)CC1	12	-18	.	0	-6	.	.
COc1ccccc1C(=O)N/N=C/c1ccc(Cl)s1	-8	13	5	1	-7	.	.
O=C(NCc1ccco1)c1ccc2c(c1)CCO2	-12	-14	26	-1	30*	3	-1
COc1ccc2c(c1OC)C(=O)OC2Nc1ccccn1 (centres undefined)	-52	-1	.	-1	-3	.	.
NS(=O)(=O)c1ccc(Oc2ccc(S(N)(=O)=O)cc2)cc1	-7	-3	20	1	-16	.	.
CC(=O)n1cc(N(C(=O)CCl)c2ccc(Cl)cc2)c2ccccc21	12	-7	8	-3	60*	115*	41*
O=[N+]([O-])c1ccccc1C1Nc2cccc3cccc(c23)N1	.	14	.	-2	59*	0	-41
CCCCN(C)C(=O)c1cn(CC)c2ccc(S(=O)(=O)N(C)C)cc2c1=O	3	-16	.	0	-7	.	.
O=C(/C=C/c1ccccc1O)c1ccc(Cl)cc1	-4	-13	18	-1	46*	59*	24
COc1ccc(CN(C(=O)c2oc3ccccc3c2C)C2CCS(=O)(=O)C2)cc1OC (centres undefined)	7	-7	.	1	32*	-18	-2
Fc1c(F)c(F)c(/C=N/NC(=S)Nc2cccnc2)c(F)c1F	-4	-1	0	-3	40*	66*	19
COc1ccc2c(c1)-c1nc(/N=C/c3ccc(O)c(OC)c3)sc1CC2	-5	-6	17	1	-14	.	.
O=[N+]([O-])c1ccc(Cl)c(C2Nc3cccc4cccc(c34)N2)c1	.	-1	.	0	59*	1	19
COc1ccc(CS(=O)(=O)/C(Cl)=C(/Cl)C(=O)Nc2ccc(OC)nc2)cc1	.	-9	.	1	80*	119*	85*
Cc1cccc(Cn2c(=O)n(Cc3ccco3)c(=O)c3ccccc32)c1	-25	-12	.	-1	7	.	.
O=C(O)CCc1ccc(-c2ccccc2)n1CC(=O)O	.	-13	.	0	-2	.	.
C#CCOc1ccc(C2C3=C(COC3=O)Nc3cc4c(cc32)OCO4)cc1OC (centres undefined)	13	-6	7	0	38*	39*	80*
Cc1nn(-c2ccccc2)c2c1C(c1ccc(O)c(O)c1)N1C(=N2)C(Nc2ccccc2)=Nc2ccccc21 (centres undefined)	.	-21	.	0	51*	70*	65*
CCN1CCc2c(sc(NC(=S)NC(=O)c3ccco3)c2C(N)=O)C1	-19	-13	11	1	6	.	.
CC(C)OC(=O)Nc1ccc2c(c1)N(C(=O)N1CCN(C)CC1)c1ccccc1CC2	-16	-17	13	-3	3	.	.
O=C(/C=C/c1ccccc1)NC1CCCc2ccccc21 (centres undefined)	-1	-25	17	-1	54*	54*	-21
Cc1ccnc(N2C(=O)c3cccc4c([N+](=O)[O-])ccc(c34)C2=O)c1	.	7	.	1	105*	115*	133*
O=[N+]([O-])c1cc(S(=O)(=O)Nc2cccc(Cl)c2)ccc1N/N=C/c1ccc(N2CCOCC2)cc1	-2	.	16	1	-8	.	.
CC(NC(=O)CN(c1cccc(C(F)(F)F)c1)S(=O)(=O)c1ccc(Cl)c([N+](=O)[O-])c1)c1ccccc1 (centres undefined)	-18	-20	12	0	44*	87*	53*
COc1ccc(NC(=O)C(C)Sc2nnc3c4c(nc(-c5ccc(OC)cc5)n23)CC(C)(C)OC4)cc1 (centres undefined)	-5	-4	22	0	1	.	.
